Each structure is given as a SMILES string. Out of some 65,000 compounds screened, about 1,400 (2.2%) were called active.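 Rule for the calls: active = growth inhibition at or above a cutoff equal to the mean over every tested compound plus 3 SD (cut at about 60% in these data); inactive = the rest.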 Many of the other results were omitted from the sample, so actives are more common in it than they were.

This assay can be described thus: E. coli ΔtolC antibacterial growth inhibition – strain BW25113 ΔtolC::kan, 384-well, primary screen (AID 573).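 Note: growth measured after 20 h incubation at 37 °C.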 To be noted: E. coli BW25113 tolC mutant growth, OD615; active compounds read high; screened at 10 µM (by protocol). The procedure, abridged: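 Assay system: tolC-deleted E. coli BW25113. Medium: kanamycin-containing LB broth (50 µg/mL). Dosing: 10 µM final, single dose. Timing: bacterial growth with compound for 20 h at 37 °C. Detection: A615 absorbance measurement. Read-out basis: growth inhibition in percent.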
`CC(=O)Nc1ccc(-c2nn3c(C)nnc3s2)cc1C`: the growth inhibition was -9.56% (inactive).

Take `COc1ccc(OC)c(S(=O)(=O)N(C)CC(=O)N2CCN(c3ccccc3)CC2)c1`: the growth inhibition was 8.54% (inactive).

Take `C1=C(N2CCOCC2)/C(=C/c2nc3ccccc3[nH]2)CC1`: the growth inhibition was -16.7% (inactive).

`Cc1oc(-c2ccccc2F)nc1CS(=O)(=O)CC(=O)NCCCN(C)C1CCCCC1`: the growth inhibition was -1.97% (inactive).

Turning to `c1ccc(CSc2nnc(-c3ccco3)n2Cc2ccccc2)cc1`, the growth inhibition was 100% (active).

In the case of `COC(=O)c1ccc(/C=N\n2c(C)nnc2C)cc1`, the growth inhibition was -9.6% (inactive).

Regarding `COc1ccc2c(c1)CCc1c(C(=O)N3CCCC3)noc1-2`, the growth inhibition is -0.81% (inactive).

Regarding `CCCCCCn1c(SCC(=O)c2ccccc2)nc2c1c(=O)[nH]c(=O)n2C`, the growth inhibition was 14.9% (inactive).

With `CCOc1ccc(S(=O)(=O)n2ccnc2)c2ccccc12`, the growth inhibition is 3.73% (inactive).

For `CCOCCc1c(O)nc(SCC(=O)NCc2ccco2)[nH]c1=O`, the growth inhibition is -0.82% (inactive).

In the case of `CC(C)c1ccc(N2CC(C(=O)Nc3nccs3)CC2=O)cc1` (stereo unspecified), the growth inhibition is 9.63% (inactive).

As to `COc1ccc2nc(N3CCCC(O)C3)c(C#N)cc2c1` (stereo unspecified), the growth inhibition was 5.39% (inactive).

Take `Cc1cc(NC(=O)CCC2COc3ccccc3O2)no1` (stereo unspecified): the growth inhibition was 0.5% (inactive).

Consider `O=C(NCc1cccs1)C1CCN(S(=O)(=O)c2ccc3c(c2)OCCO3)CC1`, for which the growth inhibition is -14.5% (inactive).

As to `Oc1c(C(c2ccccn2)N2CCOCC2)ccc2cccnc12` (stereo unspecified), the growth inhibition was 29.8% (inactive).

As for `COc1cccc(-c2nnc(NC(=O)c3ccc(S(=O)(=O)N(CC(C)C)CC(C)C)cc3)o2)c1`, the growth inhibition was 98.8% (active).

`CCOC(=O)c1sc(NC(=S)n2cc(C)cn2)c(C(=O)OCC)c1C`: the growth inhibition is 23.8% (inactive).

For the molecule `CCOC(=O)c1c(NC(=O)CSc2nnc(C)c(=O)[nH]2)sc2c1CCC2`, the growth inhibition was 66.5% (active).

As to `CNC(=O)c1c(NC(=O)c2ccc(S(=O)(=O)N3CCOCC3)cc2)sc2c1CCC2`, the growth inhibition was 10.9% (inactive).

For the molecule `COc1ccc2c(c1)CCc1c(C(=O)N3CCc4ccccc4C3)noc1-2`, the growth inhibition was 77.6% (active).

Regarding `Fc1ccc(Cn2nnnc2C(c2cccs2)N2CCCCCC2)cc1` (stereo unspecified), the growth inhibition is 85.7% (active).

As for `CCCCN(C)C(=O)C1CCN(Cc2ccccn2)CC1`, the growth inhibition was -9.54% (inactive).

Consider `COc1ccc(Cc2nnc(NS(=O)(=O)Cc3ccccc3)s2)cc1`, for which the growth inhibition was 5.52% (inactive).

With `CCCOC(=O)c1cc2ccccc2oc1=O`, the growth inhibition is -13.8% (inactive).

For `CCOc1ccccc1NC(=O)C1CCN(S(=O)(=O)c2c(C)nn(C)c2C)CC1`, the growth inhibition is -6.48% (inactive).

Consider `Cc1ccc(Cn2c(C)nc3c(c2=O)c2nc4ccccc4nc2n3Cc2ccco2)cc1`, for which the growth inhibition was 29.2% (inactive).

Values taken from PubChem BioAssay AID573 (SRMLSC, 2007).
